# Hits are enriched below; roughly 9.4% of the tested compounds scored in any of these assays.
# SKKanGAS inh: S. pyogenes SKKanGAS growth inhibitors in kanamycin, primary screen, streptokinase expression inhibitor project, SKKanGAS strain, BacTiter-Glo luminescence. 6 h. inhibition, % at 7.5 µM. 300,000 tested, 1.3% active;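 active = mean replicate score, as percent of positive control median, at least 50; inconclusive = mean below 50 but one replicate at or above 50; inactive = mean and every replicate below 50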;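 also: strain carries kanamycin resistance gene driven by streptokinase promoter and grows in 40 µg/ml kanamycin; loss of luminescence reflects streptokinase promoter inhibition or plain growth inhibition; 0% = median of DMSO wells and 100% = positive control at its reference dose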
# Mdm2-MdmX inh: inhibitors of human Mdm2-MdmX association, primary screen, cell-based, luminescence, split luciferase, SaOS-2, uHTS. Protein Mdm4 (Homo sapiens) + E3 ubiquitin-protein ligase Mdm2 (Homo sapiens), …. SaOS-2 split-luciferase Mdm2/MdmX complementation. inhibition, % at 8 µM. 330,000 tested, 3% active;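 active = inhibition of at least 50% at 8 µM in the primary screen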
# Target sequence (O15151 whole entry, looked up): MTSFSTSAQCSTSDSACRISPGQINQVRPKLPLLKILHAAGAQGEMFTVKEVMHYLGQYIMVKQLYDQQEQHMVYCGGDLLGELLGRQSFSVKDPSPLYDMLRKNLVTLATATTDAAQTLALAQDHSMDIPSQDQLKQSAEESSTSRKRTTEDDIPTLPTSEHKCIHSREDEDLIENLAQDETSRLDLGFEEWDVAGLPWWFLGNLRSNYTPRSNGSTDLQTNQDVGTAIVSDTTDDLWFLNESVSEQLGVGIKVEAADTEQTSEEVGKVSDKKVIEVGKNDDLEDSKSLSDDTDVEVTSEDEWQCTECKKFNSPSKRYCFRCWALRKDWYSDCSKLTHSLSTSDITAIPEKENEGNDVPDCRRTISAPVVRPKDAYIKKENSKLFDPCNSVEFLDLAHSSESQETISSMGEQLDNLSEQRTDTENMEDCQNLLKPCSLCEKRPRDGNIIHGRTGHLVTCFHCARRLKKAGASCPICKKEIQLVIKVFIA
# Target sequence (Q00987 whole entry, looked up): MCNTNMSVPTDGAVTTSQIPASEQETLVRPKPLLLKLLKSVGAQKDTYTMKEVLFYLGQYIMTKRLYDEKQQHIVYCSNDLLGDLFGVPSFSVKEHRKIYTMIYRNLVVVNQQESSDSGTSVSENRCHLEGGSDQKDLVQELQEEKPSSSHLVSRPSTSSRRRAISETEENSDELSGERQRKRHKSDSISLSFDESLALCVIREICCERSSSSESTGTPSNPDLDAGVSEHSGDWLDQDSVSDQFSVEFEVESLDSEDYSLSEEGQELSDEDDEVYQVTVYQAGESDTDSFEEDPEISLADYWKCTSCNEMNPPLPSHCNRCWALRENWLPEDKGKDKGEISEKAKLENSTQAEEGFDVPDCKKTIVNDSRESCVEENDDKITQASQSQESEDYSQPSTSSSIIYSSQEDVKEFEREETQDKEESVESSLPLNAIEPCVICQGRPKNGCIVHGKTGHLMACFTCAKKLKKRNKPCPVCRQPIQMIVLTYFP
# T cruzi repl: inhibitors of intracellular T. cruzi growth, primary screen, luminescence, NIH3T3 host cells | T. cruzi beta-gal in NIH3T3, 90 h | AID 1885, 2009 | inhibition, % (concentration not given with the values) | 300,000 tested, 1.4% active;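 active = mean inhibition across valid replicates above about 55%, limit read from the data; inconclusive = mean below that limit but half or more replicates reach it; inactive = mean below it, under half of replicates reach it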;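 also: signal also drops with host cell toxicity which is not excluded here; 0% = plate median of DMSO wells and 100% = zero luminescence signal; higher percent means less beta-gal luminescence so fewer parasites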
#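 Incubation – ≥90 h infection period, 3 h prior cell attachment · System – NIH/3T3 fibroblasts plus reporter T. cruzi · Doses – compound pinned at 50 nL/well, DMSO · Read-out basis – percent inhibition of parasite-derived β-gal signal · Signal – luminescent β-galactosidase signal after 60 min lysis · Also added – 5000 T. cruzi trypomastigotes/well · Medium – Low-serum DMEM with 2% FBS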
# Beta cell apopt: inhibitors of cytokine-induced beta cell apoptosis, primary screen, luminescence; INS-1E cytokine-induced death, ATP luminescence, 48 h; percent of positive-control rescue, neutral wells zero; protection from apoptosis, % (no concentration beside the values); 300,000 tested, 0.8% active; AID 435005, 2010;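 active = Every replicate reaches about 75%, or at least half do and their mean reaches it too, limit read from the data; inconclusive = At least half of replicates reach the limit but their mean does not; inactive = Under half of replicates reach the limit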;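 also: 0% = cytokine-treated negative control wells and 100% = positive control rescue; higher means more ATP so stronger rescue from cytokine killing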
# Lmaj promast: Leishmania major promastigote growth inhibition, primary screen; Leishmania major promastigotes, resazurin fluorescence viability; inhibition, % at 10 µM; 200,000 tested, 9% active; in the data active = inhibition above about 50%;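 also: promastigotes grown with compound for 44 hours at 28 °C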
# CSC inhib: cancer stem cell viability inhibitors, primary screen, luminescence. cancer stem cell-like cells viability. inhibition, % at 7.5 µM. 300,000 tested, 1.1% active. AID 2717, 2010; in the data active = inhibition above about 75%; inconclusive = no clear call, values can overlap the other calls; tested in HMLE shEcad cells
# Mdm2 MdmX conf: Mdm2-MdmX complex disruptors, retested hits, confirmation, luminescence, single concentration | shares compounds with Mdm2-MdmX inh | Mdm2-MdmX binding, luminescent assay | inhibition, % at 8 µM | 10,000 tested, 55% active | AID 489028, 2010; in the data active = inhibition above about 40%
# FLuc counter: full-length luciferase signal inhibition, confirmation, counter-screen for Mdm2/MdmX interaction inhibitor project, cell-based, single concentration, SaOS-2 | shares compounds with Mdm2-MdmX inh | SaOS-2 full-length luciferase counterscreen, luminescence | inhibition, % at 8 µM | 6,200 tested, 77% active;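 active = mean inhibition at 8 µM reaching about 37%, which flags the compound as non-specific, limit read from the data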;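 also: p53-null SaOS-2 cells with luciferase driven by a doxycycline-inducible promoter; compound on cells about two nights before reading with doxycycline added after day one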
# The depositor's hits bear a star; ? = inconclusive; / = no result given.
SMILES,SKKanGAS inh,Mdm2-MdmX inh,T cruzi repl,Beta cell apopt,Lmaj promast,CSC inhib,Mdm2 MdmX conf,others
O=C(CNc1ccccc1F)Nc1cccc(S(=O)(=O)N2CCCCC2)c1,/,16.0,/,/,/,/,/,
CC(C)n1cc(/C=N/Nc2ccc(C(=O)O)cc2)c2ccccc21,10.4,27.3,4.1,-6.9,/,-16.5,/,
COc1ccccc1Cn1c(=O)c2ccccc2n2c(Sc3ncnc4sccc34)nnc12,5.1,76.0*,18.9,-27.2,88.5*,10.5,30.1,
Cc1ccc2c(c1)c1c3n2CCN(C(=O)CN2CCN(C)CC2)C3CCC1 (centres undefined),-4.3,42.6,31.5,-2.3,20.6,21.5,/,
CCOC(=O)N1CCN(S(=O)(=O)c2ccc(C(=O)N(CCN(C)C)c3nc4ccc(CC)cc4s3)cc2)CC1,3.8,24.6,22.4,-6.8,/,-12.4,/,
C/C(=N\N=C(N)N)c1ccc(Cl)c(Cl)c1,0.2,56.3*,53.4,-1.9,100.5*,21.8,38.0,
O=C(O)CN(c1ccccc1[N+](=O)[O-])S(=O)(=O)c1ccccc1,-6.3,-4.8,-8.9,-5.0,4.9,-4.9,/,
COc1ccc(-c2cn(-c3ccc(OC)cc3)c3[n+]2-c2ccccc2CC3)cc1,-25.6,57.2*,37.5,131.6*,100.0*,34.7,36.8,
Nc1cc(=O)[nH]n1C1CCCCC1,-9.2,21.5,-3.1,2.9,8.7,9.3,/,
Cc1nc2ccccc2c(=O)n1/N=C/c1ccc(O)c(O)c1O,4.6,-23.2,8.6,-4.7,/,-3.1,/,
O=C(Nc1ncc([N+](=O)[O-])s1)c1ccccc1Br,6.2,5.4,51.6,-0.3,/,-9.8,/,
COc1ccc(N(CC(=O)N2CCN(Cc3ccc4c(c3)OCO4)CC2)S(=O)(=O)c2ccc(F)cc2)cc1,11.4,20.9,42.5,-8.4,/,-15.5,/,
CCOc1ccc(NC(=O)CNC(=O)c2nn(-c3ccc(OC)c(OC)c3)c(=O)c3ccccc23)cc1,-5.2,-0.2,-19.5,0.0,/,-0.2,/,
Cc1[nH]c2ccccc2c1/C=C/c1nc2ccccc2c(=O)n1-c1cccc([N+](=O)[O-])c1,16.1,69.6*,21.1,2.6,2.0,/,16.9,
Cc1ccc(C)c(N2CCN(c3ncccc3[N+](=O)[O-])CC2)c1,42.6,72.7*,13.5,4.2,/,26.1,23.2,
N#Cc1ccc(NC(=O)Cn2cnc([N+](=O)[O-])c2)cc1,-0.8,-24.4,-10.4,-1.6,/,-15.5,/,
O=C(CNS(=O)(=O)c1ccccc1)N1CCN(Cc2ccccc2)CC1,0.4,26.9,-4.5,1.8,/,-13.6,/,
CC(=O)c1c(C)[nH]c(C(=O)N2CCN(c3cc(Cl)ccc3C)CC2)c1C,-2.2,72.8*,-10.0,22.9,32.7,43.2,75.2*,FLuc counter=34.0
COc1ccc2c(c1)[C@H]1[C@H](CO2)[C@H](c2ccccc2)[C@]2(C)C(=O)N(CC3CCCO3)CC(=O)N12 (some centres undefined),/,15.5,/,0.6,/,1.5,/,
COc1cc2c(c(OC)c1OC)-c1ccc(NC(=O)c3ccc(F)cc3)c(=O)cc1[C@@H](NC(C)=O)CC2,9.7,61.7*,17.2,2.0,/,52.7,52.0*,FLuc counter=78.0*
CC(C)C[C@H](NC(=O)c1[nH]cnc1C(=O)Nc1ccc(CNC(=O)OC(C)(C)C)cc1)C(=O)OC(C)(C)C,38.6,52.5*,39.7,24.2,/,28.3,-8.9,
CC(C)(C)C(=O)/C(=C/c1ccncc1)n1cncn1,1.1,100.3*,46.7,-35.6,100.3*,52.9,100.0*,FLuc counter=51.1*
COc1ccc(CN(C)C(=O)CNC(=O)c2cccs2)c(OC)c1,/,3.4,/,-1.0,/,/,/,
CCCN1CCC(=NNC(=O)c2ccc(Br)o2)CC1,-20.1,-4.5,-9.1,-4.1,-3.1,-8.9,/,
O=S(=O)(NNc1cccc(Cl)n1)c1ccc(Cl)cc1,-6.2,23.2,7.7,/,/,/,/,
SMILES,SKKanGAS inh,Mdm2-MdmX inh,T cruzi repl,Beta cell apopt,Lmaj promast,CSC inhib,Mdm2 MdmX conf,others
O=C(CCCN1C(=O)/C(=C/c2cccc(Br)c2)SC1=S)N1CCOCC1,-0.1,60.6*,-1.3,-3.7,/,-2.3,20.6,
Cc1ccc(S(=O)(=O)Nc2cccc3ncccc23)s1,71.0*,100.6*,53.4,31.9,100.2*,-3.7,4.5,
O=C1COc2ccc(S(=O)(=O)N3CCC(C(=O)NCc4ccccc4)CC3)cc2N1,-1.2,10.3,-12.9,-7.7,/,-14.2,/,
CC(C)Oc1ccc(CCC(=O)NNC(=O)CCC(=O)O)cc1,-12.5,-9.5,1.2,-2.4,/,-8.2,/,
Cc1ccc(Nc2cc(C)nc(NCc3ccccc3)n2)cc1,0.5,56.8*,61.2*,105.1*,100.4*,?,35.1,
Cc1cc(OC(C)C(=O)N2CCN(c3ccc(F)cc3)CC2)c2c(C)c(C)c(=O)oc2c1 (centres undefined),-5.0,28.3,5.1,3.3,/,3.5,/,
Nc1ccccc1C#CC(=O)c1ccccc1,-3.9,96.0*,?,90.8*,/,30.2,62.7*,FLuc counter=55.5*
COC(=O)[C@@]1(Cc2ccc(F)cc2)[C@H]2c3cc(C(=O)N(C)C)n(Cc4ccc(OC)c(OC)c4)c3C[C@H]2CN1C(=O)c1ccccc1,14.4,5.4,7.2,-2.5,32.4,-12.1,/,
CCNc1oc(-c2cccc3ccccc23)nc1C#N,4.6,-16.9,10.7,1.9,-2.8,-3.0,/,
CCOC(=O)N1CCN(c2ncnc3c2[nH]c2ccc(OC)cc23)CC1,-0.6,1.8,31.0,-1.5,6.6,-2.2,/,
COc1ccc(C2C(C#N)=C(N)N(c3cccnc3)C3=C2C(=O)CC(C)(C)C3)cc1OC (centres undefined),1.1,5.1,-2.4,-4.6,-7.9,-8.5,/,
O=C(NCc1nnc(SCC(=O)N2CCN(c3ccccc3)CC2)o1)c1ccc(F)cc1,1.9,15.8,3.0,2.2,/,10.3,/,
O=C(COc1ccc(-n2cnnn2)cc1)Nc1cc(Cl)cc(Cl)c1,/,66.7*,/,/,/,/,34.3,
Cc1sc2ncnc(N3CCC(C(=O)Nc4sc5c(c4C(N)=O)CCC(C)C5)CC3)c2c1C (centres undefined),/,62.1*,/,8.1,/,/,69.8*,FLuc counter=41.8*
CC(C)(C)NC(=O)COC(=O)c1ccccc1C(=O)c1ccccc1,-2.0,24.4,0.2,-5.3,10.9,-0.2,/,
